Test results: ChEMBL document CHEMBL4513216, “Probing the Open Global Health Chemical Diversity Library for Multistage-Active Starting Points for Next-Generation Antimalarials” (ACS Infect Dis, 2020)

Experiment: Toxicity liver stage against HepG2, at 10uM
Format: cell-based
Design: test concentration 10 uM, cell line HepG2-A16-CD81EGFP
Settings: human, HepG2-A16-CD81EGFP cells; read-out: INHIBITION
Method in brief: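 Uninfected HepG2-A16-CD81EGFP cells, 3 × 10^3 per well, 1536-well, plated on prespotted compound at 10 μM final, parasite-free screening media added to match infected plates; puromycin 10 μM positive, DMSO 0.5% negative; run in parallel with 48 h PbLuc assay at 37 °C, 5% CO2; viability by CellTiter-Glo luminescence, normalized to controls.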
With NC(=O)C1CCN(C(=O)CCSCc2ccc(Cl)c(Cl)c2)CC1 the cytotoxicity at 10 µM was -1.35%.
Fc1ccc(OCc2nnc([C@H]3CCN(Cc4ccccn4)C3)o2)cc1 showed a cytotoxicity at 10 µM of 0.413%.
For Cc1nn(-c2ccccn2)c(C)c1[C@@H]1C=C[C@@H](NC(=O)NC(C)C)C1, the cytotoxicity at 10 µM was 1.52%.
O=C1c2ncccc2C(CCO)N1Cc1ccccc1 (configuration not stated) showed a cytotoxicity at 10 µM of -4.26%.
COc1cccc(N2CCN(C(=O)COc3c(C)occc3=O)CC2)c1 gave a cytotoxicity at 10 µM of -1.29%.
O=C(NCC(O)c1cccs1)c1ccco1 (configuration not stated) showed a cytotoxicity at 10 µM of -14.7%.
Cc1oncc1C(=O)N1CC2CC1(C(=O)NCc1ccco1)C2 showed a cytotoxicity at 10 µM of 4.76%.
Cn1cc(CN2CC[C@H]3[C@H]2CC(=O)N3Cc2ccncc2)cn1 gave a cytotoxicity at 10 µM of -5.87%.
Cc1ccc(CNC(=O)c2nc3c(o2)CN(c2ncccn2)C3)o1 showed a cytotoxicity at 10 µM of -5.58%.
In the case of O=C(NC1CCc2[nH]c(=O)ccc2C1)C1CCOCC1 (configuration not stated), the cytotoxicity at 10 µM was 1.42%.
Compound CCS(=O)(=O)N1CCC2(CN(C(=O)c3cscn3)C2)C1 has a cytotoxicity at 10 µM of 10.8%.
With O=c1cc(CN2CCCC2)nc2n1CCCN(CC1CCOCC1)C2 the cytotoxicity at 10 µM was 9.97%.
With O=C(c1cscn1)N1C[C@@H](Oc2cccnc2)[C@H]2OCCC[C@H]21 the cytotoxicity at 10 µM was 7.77%.
In the case of NC(=O)C1CCN(c2nc3nccc(-c4ccccn4)c3c(=O)[nH]2)CC1, the cytotoxicity at 10 µM was -9.24%.
Cc1ccc(NCc2nc3n(n2)CCCCC3)c(C)c1 showed a cytotoxicity at 10 µM of 4.7%.
Cc1c(S(=O)(=O)N2CCOCC2)cc2c(C)cc(=O)n3c2c1CCC3 showed a cytotoxicity at 10 µM of 3.36%.
Work on CSCc1cccc(S(=O)(=O)N2CCCCCC2)c1 yielded a cytotoxicity at 10 µM of 6.91%.
Work on COc1c(C(=O)NCc2cccnc2)nnn1Cc1ccccc1 yielded a cytotoxicity at 10 µM of 12.5%.
CS(=O)(=O)N1CCC(n2nnn(-c3ccccc3)c2=O)CC1 gave a cytotoxicity at 10 µM of 2.58%.
Oc1cc(-c2nccs2)nc(C2CCN(Cc3cccs3)CC2)n1 showed a cytotoxicity at 10 µM of 16.7%.
CN(C(=O)c1cc(F)ccc1F)[C@@H]1CC[C@@H](O)[C@@H]1O gave a cytotoxicity at 10 µM of -0.822%.
In the case of CS(=O)(=O)N1CCC(c2ccncn2)CC1, the cytotoxicity at 10 µM was 6.77%.
Work on Cn1nccc1CCC(=O)N1CCOC(c2cnccn2)C1 (configuration not stated) yielded a cytotoxicity at 10 µM of -25.9%.
With Cc1cc(-c2ccc(C(=O)O)cc2)nc(C2CCN(C(C)C)CC2)n1 the cytotoxicity at 10 µM was -26.3%.
With Oc1nc(-c2cnccn2)nc2c1CCN(Cc1ccccn1)C2 the cytotoxicity at 10 µM was 1.51%.
With O=C(c1ccc(Cl)s1)N1CCC2(COc3ncccc3S(=O)(=O)N2)C1 (configuration not stated) the cytotoxicity at 10 µM was 8.77%.
For CCC(CC)C(O)CNC(=O)Cc1c[nH]c2ncccc12 (configuration not stated), the cytotoxicity at 10 µM was 0.476%.
For Brc1cnc(NCCCOCC2CCOC2)nc1 (configuration not stated), the cytotoxicity at 10 µM was -2.15%.
With Cc1ccccc1C(C)NC(=O)CN1CCN(Cc2cccs2)CC1 (configuration not stated) the cytotoxicity at 10 µM was 48.9%.
CC(NCCc1nccn1Cc1ccccc1)c1ccsc1 (configuration not stated) showed a cytotoxicity at 10 µM of 8.4%.
Work on CN(C)c1cc(CNC(=O)C2COc3ccccc3O2)ccn1 (configuration not stated) yielded a cytotoxicity at 10 µM of 2.5%.
CN(c1c(F)cccc1F)S(=O)(=O)c1cc2c(c(C(=O)O)c1)OCCO2 gave a cytotoxicity at 10 µM of -7.57%.
For CC(C)n1cc(S(=O)(=O)N2CCCC(N3CCCCC3)C2)cn1 (configuration not stated), the cytotoxicity at 10 µM was 2.78%.
CCc1nc(CCNC(=O)C2CC2)sc1C showed a cytotoxicity at 10 µM of -14.1%.
For Cc1nc(CN2CCC(CNC(=O)CCC3CCCC3)CC2)oc1C, the cytotoxicity at 10 µM was -1.29%.
O=C(Cc1ccc2c(c1)CCC2)N1CCCC1Cn1cccn1 (configuration not stated) gave a cytotoxicity at 10 µM of -139%.
O=C(c1cc2ccccc2c(=O)[nH]1)N1CCN(CCO)CC1 gave a cytotoxicity at 10 µM of 4.96%.
Compound COc1ncc(C)cc1NC(=O)CCc1ccccn1 has a cytotoxicity at 10 µM of -9.58%.
Compound CCN(C(=O)c1cccc2c1OCO2)c1ccc(Br)cn1 has a cytotoxicity at 10 µM of 3.44%.
Work on O=c1n(CCSCCOc2ccc(Br)cc2)nc2ccccn12 yielded a cytotoxicity at 10 µM of 10%.
Cc1noc(C)c1CN(C)C(=O)CCOc1ccc(Cl)cc1 gave a cytotoxicity at 10 µM of -2.51%.
Work on CCCN1CCCN(C(=O)c2oc(C)nc2C)CC1 yielded a cytotoxicity at 10 µM of 24.3%.
For Cc1ccc(CNCCCNS(C)(=O)=O)c(Br)c1, the cytotoxicity at 10 µM was 3.36%.
In the case of CN(CCNC(=O)Nc1nccs1)Cc1ccc(F)cc1, the cytotoxicity at 10 µM was -1.32%.
For CCCNC(=O)C(C)NC(=O)CCc1ccccc1Br (configuration not stated), the cytotoxicity at 10 µM was 14.5%.
Work on Cc1ccn(-c2ccccc2NCc2ccccn2)n1 yielded a cytotoxicity at 10 µM of -9.99%.
Compound Cc1cc(=O)n2ncnc2n1CC(O)c1ccccc1Cl (configuration not stated) has a cytotoxicity at 10 µM of 1.67%.
Cc1ncc(-c2ccnc(NC3CC3)n2)c(-c2cccnc2)n1 showed a cytotoxicity at 10 µM of -14.2%.
Work on COCC(Nc1ncnc2c1CCNCC2)c1ccccn1 (configuration not stated) yielded a cytotoxicity at 10 µM of 0.565%.
With O=c1cc(N2CCCCC2)cnn1C[C@H](O)CO the cytotoxicity at 10 µM was 2.04%.
Cc1nc(C)c(CC(=O)N2C[C@@H](C(=O)O)[C@H](c3ccccc3C)C2)s1 showed a cytotoxicity at 10 µM of -120%.
CCCOC(=O)N1CCCC2(CCN(Cc3cccc(C#N)c3)C2)C1 (configuration not stated) showed a cytotoxicity at 10 µM of -4.59%.
Work on O=C(CCn1cc(Cl)cn1)N1CCC2(CC1)OCCCC2O (configuration not stated) yielded a cytotoxicity at 10 µM of -135%.
For CCC(C)N(Cc1ccsc1)C(=O)c1ccc(CO)cc1 (configuration not stated), the cytotoxicity at 10 µM was 4.26%.
O=C(c1ccc(S(=O)(=O)NCc2ccon2)cc1)N1CCOCC1 gave a cytotoxicity at 10 µM of 3.08%.
CN(Cc1ncc[nH]1)S(=O)(=O)c1cccc(C(=O)N2CCOCC2)c1 gave a cytotoxicity at 10 µM of -9.5%.
c1ccc(-c2noc3c2CN(CC2CC2)CC3)cc1 showed a cytotoxicity at 10 µM of -13.2%.
With Cn1ncc(NC(=O)c2noc3c2CCCC3)c1C(N)=O the cytotoxicity at 10 µM was 5.8%.
Compound O=C(c1ccc(F)cc1F)N1CC[C@H](O)[C@@H](N2CCOCC2)CC1 has a cytotoxicity at 10 µM of 2.62%.
In the case of CC(C)CN1CCN(C(=O)CCn2cccn2)CC1, the cytotoxicity at 10 µM was -5.45%.
Cc1nn(C)c(Cl)c1C1CCCN1C(=O)c1cc(C2CC2)on1 (configuration not stated) gave a cytotoxicity at 10 µM of -13.3%.
O=C(O)c1cc(S(=O)(=O)N2CCOc3ccccc32)ccc1Br showed a cytotoxicity at 10 µM of -3.39%.
For CC(O)CN1CCN(C(=O)c2cc(Cl)cc3cccnc23)CC1 (configuration not stated), the cytotoxicity at 10 µM was -1.78%.
In the case of CCc1ccc(C(=O)NCc2ccnc(N3CCN(C)CC3)c2)o1, the cytotoxicity at 10 µM was -9.07%.
In the case of CCc1ccc(C(=O)NC2CCc3nc(C)cn3C2)o1 (configuration not stated), the cytotoxicity at 10 µM was -8.45%.
In the case of CCc1nc(CC(=O)N2CCCC2Cn2cccn2)cs1 (configuration not stated), the cytotoxicity at 10 µM was -2.6%.
Work on Cn1cc(C(=O)CC2CCCN2C(=O)c2cncc3ccccc23)cn1 (configuration not stated) yielded a cytotoxicity at 10 µM of 4.11%.
CCN1CCC(NC(=O)CN2CCCC2Cn2nc(C)cc2C)CC1 (configuration not stated) gave a cytotoxicity at 10 µM of -6.83%.
With CCN1CCN(C(=O)NCCOc2ccc3c(c2)OCO3)CC1 the cytotoxicity at 10 µM was -4.59%.
Compound CCOc1ccccc1-c1noc(CN2CCCC(O)C2)n1 (configuration not stated) has a cytotoxicity at 10 µM of -3.85%.
CCOC(=O)CSc1nnc([C@@H](N)C(C)C)o1 gave a cytotoxicity at 10 µM of 0.979%.
FC(F)(F)c1nc(C2CCNCC2)no1 showed a cytotoxicity at 10 µM of 5.88%.
In the case of CO[C@@H]1CCN(c2nnc(C)s2)C[C@@H]1Cc1cccc(C)c1, the cytotoxicity at 10 µM was 11.8%.
CN(Cc1ccco1)Cc1cnc2n1CCN(c1ncccn1)CC2 gave a cytotoxicity at 10 µM of -0.603%.
Cc1ccc2c(n1)N(CC(C)C)CCN(C(=O)Cc1ccccn1)C2 gave a cytotoxicity at 10 µM of 12.7%.
In the case of CC(C)CN1CCS(=O)(=O)[C@@H]2CCN(S(=O)(=O)CC(C)C)CC[C@@H]21, the cytotoxicity at 10 µM was 11.3%.
With O=C(NCc1cccnc1)N1CCC2(CC(=O)N(c3ccsc3)C2)C1 (configuration not stated) the cytotoxicity at 10 µM was -0.125%.
In the case of Cc1cccc(CN2C[C@@H](C)[C@@]3(CCN(CC(=O)N(C)C)C3=O)C2)c1, the cytotoxicity at 10 µM was -0.979%.
Work on CN1CCc2cc(C(=O)N(C)C)c(NCC3CC3)nc2CC1 yielded a cytotoxicity at 10 µM of 7.8%.
CCO[C@@H]1CN(S(=O)(=O)c2cn(C)cn2)[C@@H]2CCCO[C@@H]21 gave a cytotoxicity at 10 µM of -146%.
With NC(=O)N1CCC2(CC1)CN(Cc1cccnc1)C(=O)CO2 the cytotoxicity at 10 µM was 3.63%.
CCC(=O)N1CC[C@@H]2[C@H](CC1)N(Cc1cccc(C)n1)CCS2(=O)=O showed a cytotoxicity at 10 µM of -1.31%.
